Experiment [1] has as its system Jurkat. Briefly: Activity on rosetting of jurkat T-cells with SRBC at the concentration of 10e-9 M; Not significant. The following applies: Homo sapiens, at 0.001 µM. The experiment is classed as functional, cell-based. The procedure, abridged: (§1)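 Jurkat T lymphoma cells kept in RPMI 1640 with 10% heat-inactivated FCS, washed three times before use; SRBC washed three times. Jurkat cells (2 × 10^6 cells/mL, 2.10⁵ cells) preincubated with peptide in RPMI for 10 min at 4 °C. SRBC (2 × 10^8 cells/mL) added, centrifuged 5 min at 200g, held overnight at 4 °C. Rosettes (three erythrocytes per lymphocyte) counted blind by hemocytometer; three experiments in quadruplicate; % inhibition.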

The subject of experiment [2] is Jurkat. As to the kind of experiment: (§2) Activity on rosetting of jurkat T-cells with SRBC at the concentration of 10e-10 M. The experiment is classed as functional, Homo sapiens.
Experiment [3] concerns Jurkat. Briefly: Activity on rosetting of jurkat T-cells with SRBC at the concentration of 10e-8 M; Not significant. The experiment is classed as functional, cell-based. As to conditions: Homo sapiens, at 0.01 µM. In outline:
as §1

For experiment [4], the system named is Jurkat. As to the kind of experiment: Activity on rosetting of jurkat T-cells with SRBC at the concentration of 10e-10 M; Not significant. The following applies: Homo sapiens, at 0.0001 µM. The experiment is classed as functional, cell-based. In outline: as §1
The subject of experiment [5] is Jurkat. As to the kind of experiment: (§3) Activity on rosetting of jurkat T-cells with SRBC at the concentration of 10e-5 M. The experiment is classed as functional, Homo sapiens.
Experiment [6] concerns Jurkat. As to the kind of experiment: (§4) Activity on rosetting of jurkat T-cells with SRBC at the concentration of 10e-11 M. The class given is functional, Homo sapiens.
Experiment [7] has as its system Jurkat. As to the kind of experiment: Activity on rosetting of jurkat T-cells with SRBC at the concentration of 10e-7 M; Not significant. The class given is functional, cell-based. As to conditions: Homo sapiens, at 0.1 µM. In outline: as §1
The test system of experiment [8] is Jurkat. As to the kind of experiment: (§5) Activity on rosetting of jurkat T-cells with SRBC at the concentration of 10e-9 M. The experiment is classed as functional, Homo sapiens.
The subject of experiment [9] is Jurkat. As to the kind of experiment: (§6) Activity on rosetting of jurkat T-cells with SRBC at the concentration of 10e-7 M. The experiment is classed as functional, Homo sapiens.
For experiment [10], the system named is Jurkat. As to the kind of experiment: (§7) Activity on rosetting of jurkat T-cells with SRBC at the concentration of 10e-3 M. The experiment is classed as functional, Homo sapiens.
Experiment [11] relates to Jurkat. As to the kind of experiment: Activity on rosetting of jurkat T-cells with SRBC at the concentration of 10e-5 M; Not significant. The class given is functional, cell-based. As to conditions: Homo sapiens.
Experiment [12] relates to Jurkat. Briefly: Activity on rosetting of jurkat T-cells with SRBC at the concentration of 10e-6 M; Not significant. The experiment is classed as functional, cell-based. The following applies: Homo sapiens.
Experiment [13] has as its system Jurkat. As to the kind of experiment: (§8) Activity on rosetting of jurkat T-cells with SRBC at the concentration of 10e-6 M. The class given is functional, Homo sapiens.
The subject of experiment [14] is Jurkat. As to the kind of experiment: Activity on rosetting of jurkat T-cells with SRBC at the concentration of 10e-4 M; Not significant. The experiment is classed as functional, cell-based. The following applies: Homo sapiens.
For experiment [15], the system named is Jurkat. Briefly: (§9) Activity on rosetting of jurkat T-cells with SRBC at the concentration of 10e-4 M. The class given is functional, Homo sapiens.
The test system of experiment [16] is Jurkat. As to the kind of experiment: Activity on rosetting of jurkat T-cells with SRBC at the concentration of 10e-11 M; Not significant. The experiment is classed as functional, cell-based. The following applies: Homo sapiens, at 10 pM. In outline:
as §1

Experiment [17] relates to Jurkat. Briefly: (§10) Activity on rosetting of jurkat T-cells with SRBC at the concentration of 10e-8 M. The class given is functional, Homo sapiens.
Experiment [18] deals with Jurkat. As to the kind of experiment: Activity on rosetting of jurkat T-cells with SRBC at the concentration of 0 M. The experiment is classed as functional, Homo sapiens.
Experiment [19] relates to Jurkat. Briefly: Activity on rosetting of jurkat T-cells with SRBC at the concentration of 10e-3 M; Not significant. The following applies: Homo sapiens. The class given is functional, cell-based.
Experiment [20] concerns Jurkat. As to the kind of experiment: Activity on rosetting of jurkat T-cells with SRBC at the concentration of 10e-11 M; Not Significant. The experiment is classed as functional, cell-based. The following applies: Homo sapiens.
The subject of experiment [21] is Jurkat. The description is as §3. The class given is functional. The following applies: Homo sapiens.
The test system of experiment [22] is Jurkat. Described as §5. The following applies: Homo sapiens. The experiment is classed as functional.
Experiment [23] has as its system Jurkat. As to the kind of experiment: Activity on rosetting of jurkat T-cells with SRBC at the concentration of 10e-12 M; Not Significant. The experiment is classed as functional, cell-based. The following applies: Homo sapiens.
Experiment [24] concerns Jurkat. The description is as §2. The class given is functional. As to conditions: Homo sapiens.
The test system of experiment [25] is Jurkat. Briefly: Activity on rosetting of jurkat T-cells with SRBC at the concentration of 10e-10 M; Not Determined. The class given is functional, Homo sapiens.
Experiment [26] concerns Jurkat. The description is as §10. As to conditions: Homo sapiens. The experiment is classed as functional.
For experiment [27], the system named is Jurkat. As to the kind of experiment: (§11) Activity on rosetting of jurkat T-cells with SRBC at the concentration of 10e-12 M. The class given is functional, Homo sapiens.
The subject of experiment [28] is Jurkat. The experiment is described as §6. The class given is functional. The following applies: Homo sapiens.
Experiment [29] has as its system Jurkat. The experiment is described as §8. The following applies: Homo sapiens. The class given is functional.
The subject of experiment [30] is Jurkat. The description is as §9. The experiment is classed as functional. As to conditions: Homo sapiens.
In experiment [31] the test system is Jurkat. Briefly: Activity on rosetting of jurkat T-cells with SRBC at the concentration of 10e-15 M; Not significant. The class given is functional, cell-based. As to conditions: Homo sapiens.
The test system of experiment [32] is Jurkat. As to the kind of experiment: Activity on rosetting of jurkat T-cells with SRBC at the concentration of 10e-15 M. The experiment is classed as functional, Homo sapiens.
In experiment [33] the test system is Jurkat. Briefly: (§12) Activity on rosetting of jurkat T-cells with SRBC at the concentration of 10e-14 M. The class given is functional. As to conditions: Homo sapiens.
Experiment [34] concerns Jurkat. The experiment is described as §11. The experiment is classed as functional. As to conditions: Homo sapiens.
In experiment [35] the test system is Jurkat. As to the kind of experiment: (§13) Activity on rosetting of jurkat T-cells with SRBC at the concentration of 10e-13 M. The class given is functional, Homo sapiens.
The test system of experiment [36] is Jurkat. The experiment is described as §12. The experiment is classed as functional, Homo sapiens.
In experiment [37] the test system is Jurkat. The description is as §4. The experiment is classed as functional. As to conditions: Homo sapiens.
For experiment [38], the system named is Jurkat. Described as §13. The class given is functional. The following applies: Homo sapiens.
The test system of experiment [39] is Jurkat. Described as §7. The experiment is classed as functional. As to conditions: Homo sapiens.

Consider four compounds from ChEMBL document CHEMBL1124866, “Synthesis and activity of NAcSerAspLysPro analogues on cellular interactions between T-cell and erythrocytes in rosette formation” (1990).

The structures appear in SMILES notation. Active and inactive are the calls of the source. The rule behind the calls is not given here. Peptide text beside a SMILES is read from it.

As usually defined, the inhibition is the percentage by which the read-out fell short of the control.

As for `CC(=O)N[C@@H](CO)C(=O)N[C@H](CC(=O)O)C(=O)N[C@@H](CCCCN)C(=O)N1CCC[C@H]1C(=O)O`, the inhibition entry in [1], in [3], in [4], in [7], in experiment [11] and in experiment [12] was “inactive” in each case. Further, the inhibition result in [14], in experiment [16] and in [19] was “inactive” throughout. Further, the “No. of rosettes/100 Jurkat T cells” value in experiment [2] came to 43; in [5], 49; in experiment [6], 57; in experiment [8] it was 51; in experiment [9], 47; in experiment [10], 48. Besides, the “No. of rosettes/100 Jurkat T cells” value in [13] amounted to 42; in experiment [15], 48; in experiment [17] it was 47; in experiment [18], 51.

For the compound `CC(=O)N[C@@H](CO)C(=O)N[C@@H](CC(=O)O)C(=O)N[C@@H](CCCCN)C(=O)O` (Ac-Ser-Asp-Lys-OH), the inhibition entry in [20] and in [23] was “inactive” each time. The same compound gave an inhibition at 10 µM in experiment [21] of 40%. Besides, the “No. of rosettes/100 Jurkat T cells” value in experiment [5] was found to be 37; in [6], 62; in experiment [8], 51; in [9], 45; in [13], 38; in [25], 56. For the same compound, the “No. of rosettes/100 Jurkat T cells” value in experiment [27] was 59; in experiment [15] it was 35; in [17] it was 48; in experiment [18] it was 63. The same compound gave an inhibition at 0.001 µM in experiment [22] of 18%. In experiment [24], this compound displayed an inhibition at 0.0001 µM of 10%. The inhibition at 0.01 µM in [26] was 23%. In experiment [28], this compound returned an inhibition at 0.1 µM of 27%. Further, in [29], the inhibition at 1 µM amounted to 39%. Besides, in [30], at 100 µM the inhibition was 44%.

`NCCCC[C@H](NC(=O)[C@H](CC(=O)O)NC(=O)[C@@H](N)CO)C(=O)O` (H-Ser-Asp-Lys-OH): the “No. of rosettes/100 Jurkat T cells” value in [2] turned out to be 43; in [5], 45; in experiment [6], 40; in experiment [32], 63; in experiment [8], 43; in experiment [9], 49. The “No. of rosettes/100 Jurkat T cells” value in experiment [13] turned out to be 50; in [35] it was 51; in experiment [36], 55; in experiment [27] it was 44; in [15], 38; in [17], 40. Also, the “No. of rosettes/100 Jurkat T cells” value in experiment [18] worked out at 63. The compound further yielded an inhibition at 10 µM in experiment [21] of 28%. In experiment [31], the inhibition entry was “inactive”. In experiment [22], this compound yielded an inhibition at 0.001 µM of 32%. This compound also came in with an inhibition at 10 fM in experiment [33] of 14%. In addition, in experiment [34], at 1 pM the inhibition was 30%. The compound further registered an inhibition at 0.0001 µM in experiment [24] of 32%. The compound further yielded an inhibition at 0.01 µM in [26] of 36%. In experiment [37], this compound yielded an inhibition at 10 pM of 36%. Moreover, in experiment [28], the inhibition at 0.1 µM was 22%. The same compound had an inhibition at 1 µM in experiment [29] of 22%. The compound also displayed an inhibition at 100 fM in [38] of 19%. This compound also came in with an inhibition at 100 µM in experiment [30] of 40%.

As for `CC(=O)N[C@@H](CO)C(=O)N[C@@H](CC(=O)O)C(=O)N[C@@H](CCCCN)C(=O)N1CCC[C@H]1C(=O)O` (stereo in doubt; form 1) [GORALATIDE], the “No. of rosettes/100 Jurkat T cells” value in experiment [2] worked out at 63; in [5], 32; in experiment [6], 58; in [8], 48; in experiment [9], 40; in experiment [10], 32. Further, the “No. of rosettes/100 Jurkat T cells” value in [13] was 37; in experiment [15], 33; in [17], 41; in experiment [18] it was 62. Moreover, the inhibition at 10 µM in experiment [21] is 48%. The same compound registered an inhibition at 0.001 µM in [22] of 21%. Also, the inhibition at 0.01 µM in experiment [26] was found to be 34%. In experiment [28], this compound returned an inhibition at 0.1 µM of 35%. In addition, in experiment [39], testing at 1000 µM gave an inhibition of 48%. Moreover, 1 µM produced 40% inhibition in experiment [29]. Also, testing at 100 µM in experiment [30] gave an inhibition of 48%.
